CHRM4 agonist: agonists of human muscarinic M4 receptor (CHRM4). P08173. hit rate 0.14% among 360,000. CHO-K1 hM4/Gqi5, Fluo-8 calcium fluorescence; vehicle 0%, full acetylcholine response 100%. activation, % at 3 µM. AID 624127;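 active = activation above the run mean over all test wells plus 3 SD, cut at about 32% in these data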;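 note: peak over basal fluorescence ratio per well then scaled between controls; 0% = DMSO wells and 100% = acetylcholine at EC100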
Target sequence (P08173 whole entry, looked up): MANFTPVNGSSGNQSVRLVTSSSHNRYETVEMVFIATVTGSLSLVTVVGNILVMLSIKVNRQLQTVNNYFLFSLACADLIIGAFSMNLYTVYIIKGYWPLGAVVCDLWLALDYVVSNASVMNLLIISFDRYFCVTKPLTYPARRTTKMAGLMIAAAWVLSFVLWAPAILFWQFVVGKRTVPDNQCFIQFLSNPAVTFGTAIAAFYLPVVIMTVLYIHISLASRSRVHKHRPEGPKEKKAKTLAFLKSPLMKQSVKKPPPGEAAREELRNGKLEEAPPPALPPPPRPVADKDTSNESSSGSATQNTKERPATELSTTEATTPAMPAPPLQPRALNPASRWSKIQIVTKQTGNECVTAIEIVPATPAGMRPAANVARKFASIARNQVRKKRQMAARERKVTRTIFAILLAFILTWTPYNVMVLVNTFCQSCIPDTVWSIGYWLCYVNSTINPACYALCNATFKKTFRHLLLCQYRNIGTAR
M4 antag: antagonists of human muscarinic M4 receptor (CHRM4) | P08173 | CHO-hM4 cells, ACh EC80, Fluo-8 calcium fluorescence | inhibition, % at 3 µM | hit rate 0.73% among 360,000;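 active = inhibition above its plate's cutoff, the mean inhibition of sample wells plus 3 SD, cut at about 27% in these data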;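 note: 0% = acetylcholine EC80 with DMSO and 100% = DMSO without agonist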
M5 antag: antagonists of human muscarinic M5 receptor (CHRM5) | AID 624040 | inhibition, % at 3 µM | P08912 | hit rate 0.59% among 360,000 | CHO-hM5 cells, Fluo-8 calcium fluorescence, ACh EC80;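 active = inhibition above a per-plate cutoff, the mean of that plate's test compounds plus 3 SD, cut at about 27% in these data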;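 note: 0% = acetylcholine EC80 with DMSO and 100% = DMSO without agonist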
M5 PAM: positive allosteric modulators of human muscarinic M5 receptor | CHO-K1 hM5, Fluo-8 calcium, ACh EC20 PAM; 0% = ACh EC20, 100% = ACh EC100 | activation, % at 3 µM | hit rate 0.3% among 360,000 | AID 624038;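 active = activation above the run cutoff, the mean activation of all test compounds plus 3 SD, cut at about 18% in these data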
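System – CHO-K1 hM5 cells · Compound – 3 µM, single dose · Incubation – compound preincubation 140 s before EC20 acetylcholine addition · Technique – Fluo-8 calcium fluorescence · Measure – Max/basal fluorescence ratio as % of EC20–EC100 ACh window · Benchmarks – low control EC20 acetylcholine (0%), high control EC100 acetylcholine (100%) · Replication – singlicate, one well per test compound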
CHRM5 agonist: agonists of human muscarinic M5 receptor (CHRM5). P08912. CHO-K1 hM5 cells, Fluo-8 calcium fluorescence; 0% DMSO wells, 100% maximal acetylcholine response. activation, % at 3 µM. hit rate 0.19% among 360,000;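 active = activation above the run's mean over test compounds plus 3 SD, cut at about 23% in these data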;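 note: signal is peak over basal fluorescence ratio across the kinetic read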
CHRM4 PAM: potentiates acetylcholine response at human M4 receptor | P08173 | CHO-K1 hM4/Gqi5, Fluo-8 calcium fluorescence, ACh EC20; 0% = ACh EC20, 100% = maximal ACh | activation, % at 3 µM | hit rate 0.4% among 360,000;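 active = activation above its plate's cutoff, the mean activation of sample wells plus 3 SD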
Active calls of the source: *. Sampled rows, rich in hits. Any-hit rate of the full collection: about 1.9%.

SMILES | CHRM4 agonist | M4 antag | M5 antag | M5 PAM | CHRM5 agonist | CHRM4 PAM
CC(=O)CC(C)(C)Nc1nc2ccc([N+](=O)[O-])cc2o1 | 1 | -9 | -11 | 25* | 5 | 7
COc1cc(C(=O)NCc2ccccc2)ccc1OC(F)F | 0 | -1 | 10 | -6 | -2 | 3
CC(=O)Nc1cc(-c2cccc(C(=O)N(C)C)c2)cn2c(-c3ccc(F)c(Cl)c3)cnc12 | 12 | -1 | 11 | -1 | 0 | -3
COc1ccc(CC2(CO)CCN(CC3=Cc4cc(Cl)ccc4OC3)CC2)cc1 | 16 | 29* | 25 | -15 | -1 | -20
Cn1nnnc1SCCNCc1cc(Cl)ccc1OCc1ccccc1 | 12 | -1 | 14 | -17 | -1 | -15
COc1ccc(N2CCN(C(=O)c3ccc(N(C)S(=O)(=O)c4ccc(C)cc4)cc3)CC2)cc1 | 8 | 5 | 2 | -3 | 6 | -15
CCCCCN1C(=O)Cn2c(nc3ccccc3c2=O)C1C (stereo not drawn) | 2 | -13 | -19 | 18* | 4 | 10
Cc1ccc(S(=O)(=O)N2CCN(c3nc(C)c4c(c3C#N)CC(C)(C)OC4)CC2)cc1 | 1 | -6 | 0 | 4 | -8 | 7
O=C1CSC(=S)N1/N=C/c1cc(Br)c(O)c(Br)c1 | 401* | 54* | 48* | -20 | 200* | -30
CN(C)c1cc[n+](Cc2c(Cl)cccc2Cl)cc1 | 1 | 61* | 55* | -20 | -6 | -34
O=C(O)CSc1nc2ccccc2c(=O)[nH]1 | 0 | -10 | 2 | 24* | 1 | 4
COc1ccc(CCn2c(C3CCCCC3)nc3c(c(=O)c4ccccc4n3C)c2=O)cc1 | 45* | 1 | 8 | -8 | 10 | -14
CC(=O)c1ccc2c(c1)N(C)c1ccccc1S2 | -1 | 8 | 2 | 7 | -3 | 5
CC1CCN(S(=O)(=O)c2ccc(C(=O)Nc3nnc(-c4ccco4)o3)cc2)CC1 | 0 | 2 | -35 | 29* | 1 | 6
CCCCNC(=O)CC(C(=O)N1CCc2ccccc21)n1ccnc1 (stereo not drawn) | 0 | 28* | -10 | -2 | 6 | 34*
CC(=O)c1ccc(N2CCN(C(=O)c3ccc(Cl)c(NC4=NC5CS(=O)(=O)CC5S4)c3)CC2)cc1 (stereo not drawn) | 16 | 17 | 29* | 21* | -1 | 48*
COCCNC(=O)CCC1CCN(Cc2ccc(-c3ccccc3)cc2)CC1 | 1 | 57* | 7 | -29 | -24 | -16
O=C(Nc1ccc(NC(=O)c2ccco2)nc1)c1cccnc1 | 4 | -9 | -8 | 8 | -2 | 21*
C=CCc1cc(C=O)cc(OC)c1OCc1ccc(C(=O)O)cc1 | 1 | -4 | -9 | 18 | -2 | 20*
Cc1ccc(S(=O)(=O)CCC(=O)OCc2nnc(-c3ccccc3Br)o2)cc1 | 3 | -1 | 3 | 2 | -1 | 6
N#CNC(=Nc1ccccc1)SCc1ccc(C(=O)O)cc1 | 1 | 1 | -9 | 1 | 0 | 4
O=C(Nc1ccc(Br)c(C(F)(F)F)c1)c1ccccc1 | 7 | 0 | 10 | -16 | -3 | -10
CCOc1ccc(N2C(=O)CSC2=S)cc1 | 0 | -5 | -1 | 18* | 1 | 4
CCN(CC)CCNC(=O)C12CC3CC(C)(CC(C)(C3)C1)C2 | 2 | 15 | 9 | -13 | -7 | -13
O=C(O)c1cccc(N2C(=O)c3cccc4c(Cl)ccc(c34)C2=O)c1 | 2 | 1 | -4 | -2 | -2 | 7
COC(=O)Nc1nncs1 | -1 | 0 | 0 | 4 | 0 | -9
O=C1c2ccccc2C(Nc2cccnc2)N1Cc1ccccc1Cl (stereo not drawn) | 12 | 4 | 7 | -9 | -2 | -11
O=C(COC(=O)Cc1ccc(Cl)c(Cl)c1)NCc1ccco1 | 0 | -2 | 8 | -5 | -2 | -2
COc1cccc(-c2sc3ccccc3c2-c2ccc(OCCN3CCCCC3)cc2)c1 | 5 | 34* | 15 | -1 | -5 | 9

Screens from PubChem BioAssay.
